Where two headings read alike, the source gives them in different places.
How the values were obtained:
[1] = tested on: PC GABAA receptor (GABAergic IPSC in Purkinje neurons); assay type: cell-based, mouse; details: for IPSC decay time constant in the presence of etomidate: 3 µM, 10 min
[2] = biological target: GABAA receptors composed of α1β3γ2; details: heterologous expression systems; ref Belelli et al., 2003; cited from earlier work
[3] = tested on: PC GABAA receptor (β1-subunit-containing); assay: Loreclezole inhibition of GABA-mediated current in cultured Purkinje cells; assay type: cell-based, rat; details: 30 µM
Method in brief: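 Cerebellar neurons plated on glass coverslips (2.8 × 10^5 cells), kept at 37 °C in 5% CO2 and recorded after 10–14 days in vitro. 1 s pulses of 20 µM GABA every 30 s until baseline stable; 30 µM test compound (DMSO stock diluted in saline) applied by local perfusion for 30 s, then kept through three more GABA pulses. 1 mM GABA given at end of recording. n = individual cells; mean ± SEM.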

CCOC(=O)c1cncn1[C@H](C)c1ccccc1 [Etomidate]
IPSC decay time constant in the presence of etomidate ([1]; slices 3 h after CA/CPR, P < 0.05 vs sham): 534.5 ± 42.3 ms
IPSC decay time constant in the presence of etomidate ([1]; slices from control sham-operated mice): 837 ± 128 ms
EC50 [2]: 4 µM

Cl/C(=C\n1cncn1)c1ccc(Cl)cc1Cl [loreclezole]
Initial reduction in GABA-mediated current ([3]; 30 s pre-application, 20 µM GABA pulses): 30%
Maximal decrease in GABA-mediated current with subsequent pulses of GABA ([3]; 20 µM GABA pulses every 30 s, n = 4): 65.5 ± 6.8%

picrotoxin
Effect on outward GABAergic IPSC in Purkinje neurons ([1]; data not shown): blocked

Reference: article PMC3772679 (The European journal of neuroscience, 2012)
